Measured values from ChEMBL document CHEMBL5678799 (Biochem J, 2009).
The source made the active and inactive calls. The rule behind the calls is not given here.

Experiments:
[1] = molecular target: AMPK alpha1/beta2/gamma1 (Homo sapiens) (UniProt O43741+P54619+Q13131); assay: Inhibition of recombinant N-terminal His6-tagged human AMPKalpha1 (11 to 559 residues)/AMPKbeta2 (1 to 272 residues)/AMPKgamma1 (1 to 331 residues) expressed in baculovirus infected Sf21 cells assessed as remaining activity at 10 uM using SAMS as substrate incubated for 30 mins in presence of [gamma-33P]ATP by filter binding method relative to control
Sequence of AMPK alpha1/beta2/gamma1 (Homo sapiens) (O43741 whole entry, looked up, the tested form may be a part): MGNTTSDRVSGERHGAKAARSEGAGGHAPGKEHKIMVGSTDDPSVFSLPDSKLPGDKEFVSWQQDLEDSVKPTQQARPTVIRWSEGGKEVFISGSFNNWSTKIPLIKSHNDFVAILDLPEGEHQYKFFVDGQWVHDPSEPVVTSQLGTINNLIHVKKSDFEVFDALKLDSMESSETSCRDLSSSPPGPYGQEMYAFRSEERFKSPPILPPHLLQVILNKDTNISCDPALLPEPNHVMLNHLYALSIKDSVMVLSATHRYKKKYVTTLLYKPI
Sequence of AMPK alpha1/beta2/gamma1 (Homo sapiens) (P54619 whole entry, looked up, the tested form may be a part): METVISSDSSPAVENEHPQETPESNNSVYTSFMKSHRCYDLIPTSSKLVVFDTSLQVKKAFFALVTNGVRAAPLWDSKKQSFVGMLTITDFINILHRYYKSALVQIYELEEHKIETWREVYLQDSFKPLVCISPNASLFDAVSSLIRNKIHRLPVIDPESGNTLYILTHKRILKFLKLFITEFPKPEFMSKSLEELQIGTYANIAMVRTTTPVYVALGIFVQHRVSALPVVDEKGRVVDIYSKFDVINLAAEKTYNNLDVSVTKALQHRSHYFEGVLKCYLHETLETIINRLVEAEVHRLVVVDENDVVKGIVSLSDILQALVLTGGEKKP
Sequence of AMPK alpha1/beta2/gamma1 (Homo sapiens) (Q13131 whole entry, looked up, the tested form may be a part): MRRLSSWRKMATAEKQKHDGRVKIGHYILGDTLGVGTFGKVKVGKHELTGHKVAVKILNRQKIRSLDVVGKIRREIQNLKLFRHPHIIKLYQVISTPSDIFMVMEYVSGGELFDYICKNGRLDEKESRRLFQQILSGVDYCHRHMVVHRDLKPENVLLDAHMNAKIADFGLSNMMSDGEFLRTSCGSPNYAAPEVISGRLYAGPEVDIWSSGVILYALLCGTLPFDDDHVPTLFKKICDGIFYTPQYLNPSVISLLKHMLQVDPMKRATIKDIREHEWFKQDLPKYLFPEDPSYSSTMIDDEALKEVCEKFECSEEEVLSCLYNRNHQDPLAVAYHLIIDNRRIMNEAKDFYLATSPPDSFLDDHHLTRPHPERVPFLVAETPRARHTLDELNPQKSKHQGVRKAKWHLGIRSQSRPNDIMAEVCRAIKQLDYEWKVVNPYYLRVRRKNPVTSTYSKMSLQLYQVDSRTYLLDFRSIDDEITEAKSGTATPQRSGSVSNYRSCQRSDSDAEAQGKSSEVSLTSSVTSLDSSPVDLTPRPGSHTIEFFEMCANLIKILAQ
Method in brief: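 Run robotically for 30 min at 21 °C under linear conditions. Compound at 1 or 10 µM. Percentage activity remaining versus control without compound, triplicate mean ± S.D.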

[2] = molecular target: MAP kinase-interacting serine/threonine-protein kinase 1 (Homo sapiens) (UniProt Q9BUB5); assay: Inhibition of recombinant human N-terminal GST-tagged C-terminal His6-tagged MNK1 (2 to 424 residues) expressed in Escherichia coli assessed as remaining activity at 1 uM using eIF4E as substrate incubated for 30 mins in presence of [gamma-33P]ATP by filter binding method relative to control
[3] = molecular target: Serine/threonine-protein kinase 26 (Homo sapiens) (UniProt Q9P289); assay: Inhibition of recombinant human N-terminal His6-tagged MST4 (1 to 416 residues) expressed in baculovirus infected Sf21 cells assessed as remaining activity at 1 uM using MBP as substrate incubated for 30 mins in presence of [gamma-33P]ATP by filter binding method relative to control
[4] = molecular target: MAP kinase-activated protein kinase 5 (Homo sapiens) (UniProt Q8IW41); assay: Inhibition of recombinant human His6-tagged PRAK (1 to 471 residues) expressed in baculovirus infected Sf21 cells assessed as remaining activity at 1 uM using phosphorylase b peptide as substrate incubated for 30 mins in presence of [gamma-33P]ATP by filter binding method relative to control
Method in brief: (§1)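 Robotic radiometric panel assay, 30 min at room temperature (21 °C), with 10 mM magnesium acetate. […] Compound at 1 or 10 µM. Residual activity expressed relative to compound-free control; triplicate average ± S.D.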

[5] = molecular target: Casein kinase I isoform delta (Homo sapiens) (UniProt P48730); assay: Inhibition of recombinant human N-terminal GST-tagged CK1delta (1 to 415 residues) expressed in Escherichia coli assessed as remaining activity at 10 uM using RRKDLHDDEEDEAMSITA as substrate incubated for 30 mins in presence of [gamma-33P]ATP by filter binding method relative to control; method in brief: as §1
Sequence of Casein kinase I isoform delta (Homo sapiens) (P48730 whole entry, looked up, the tested form may be a part, canonical isoform): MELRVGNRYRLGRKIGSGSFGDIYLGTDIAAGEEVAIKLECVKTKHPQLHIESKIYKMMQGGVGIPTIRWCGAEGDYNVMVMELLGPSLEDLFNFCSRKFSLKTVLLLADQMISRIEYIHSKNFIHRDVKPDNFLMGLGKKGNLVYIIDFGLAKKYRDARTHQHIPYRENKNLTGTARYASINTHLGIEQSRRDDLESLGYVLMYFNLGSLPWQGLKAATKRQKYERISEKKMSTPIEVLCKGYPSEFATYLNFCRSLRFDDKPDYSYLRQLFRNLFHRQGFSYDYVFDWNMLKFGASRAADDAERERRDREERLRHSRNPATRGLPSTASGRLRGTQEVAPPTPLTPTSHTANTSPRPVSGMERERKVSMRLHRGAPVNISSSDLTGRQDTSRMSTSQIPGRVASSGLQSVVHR

[6] = molecular target: Mitogen-activated protein kinase 12 (Homo sapiens) (UniProt P53778); assay: Inhibition of recombinant human N-terminal GST-tagged P38gamma (1 to 367 residues) expressed in Escherichia coli assessed as remaining activity at 10 uM using MBP as substrate incubated for 30 mins in presence of [gamma-33P]ATP by filter binding method relative to control
Method in brief: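 Radiometric kinase panel run robotically at room temperature (21 °C) for 30 min, linear in time and enzyme. […] Activity is expressed as percent of control without compound, from triplicate determinations ± S.D.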

[7] = tested on: Serine/threonine-protein kinase Sgk1 (Homo sapiens), O00141 [S422D]; assay: Inhibition of recombinant human His6-tagged SGK1 S422D mutant (60 to 431 residues) expressed in baculovirus infected Sf21 cells assessed as remaining activity at 10 uM using GRPRTSSFAEGKK as substrate incubated for 30 mins in presence of [gamma-33P]ATP by filter binding method relative to control
Sequence of Serine/threonine-protein kinase Sgk1 (Homo sapiens), O00141 [S422D] (O00141 whole entry S422D, the tested form may be a part): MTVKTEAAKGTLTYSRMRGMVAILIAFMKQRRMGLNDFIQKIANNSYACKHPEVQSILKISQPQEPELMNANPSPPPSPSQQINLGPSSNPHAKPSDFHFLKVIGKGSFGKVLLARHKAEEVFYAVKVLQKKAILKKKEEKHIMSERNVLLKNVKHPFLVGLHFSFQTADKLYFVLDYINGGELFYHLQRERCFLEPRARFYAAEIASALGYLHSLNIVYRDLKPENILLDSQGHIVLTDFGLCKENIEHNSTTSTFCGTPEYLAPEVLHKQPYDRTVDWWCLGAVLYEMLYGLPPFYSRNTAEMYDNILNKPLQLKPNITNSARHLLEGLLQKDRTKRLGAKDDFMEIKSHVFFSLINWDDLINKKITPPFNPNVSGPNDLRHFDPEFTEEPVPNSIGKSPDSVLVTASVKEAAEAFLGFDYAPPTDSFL
Method in brief: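 Incubations ran robotically for 30 min at room temperature (21 °C) under linear conditions. Results are percent activity remaining versus controls without compound, as the mean of triplicates ± S.D.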

[8] = molecular target: Tyrosine-protein kinase SYK (Homo sapiens) (UniProt P43405); assay: Inhibition of recombinant human N-terminal His6-tagged SYK (1 to 635 residues) expressed in baculovirus infected Sf21 cells assessed as remaining activity at 10 uM using Poly (Glu,Tyr) as substrate incubated for 30 mins in presence of [gamma-33P]ATP by filter binding assay relative to control
[9] = molecular target: Phosphatidylinositol 4-phosphate 3-kinase C2 domain-containing subunit beta (Homo sapiens) (UniProt O00750); assay: Inhibition of PI3KC2beta (unknown origin) assessed as remaining activity at 1 uM using phosphatidylinositol as substrate incubated for 30 mins in presence of ATP relative to control
Sequence of Phosphatidylinositol 4-phosphate 3-kinase C2 domain-containing subunit beta (Homo sapiens) (O00750 whole entry, the tested form may be a part): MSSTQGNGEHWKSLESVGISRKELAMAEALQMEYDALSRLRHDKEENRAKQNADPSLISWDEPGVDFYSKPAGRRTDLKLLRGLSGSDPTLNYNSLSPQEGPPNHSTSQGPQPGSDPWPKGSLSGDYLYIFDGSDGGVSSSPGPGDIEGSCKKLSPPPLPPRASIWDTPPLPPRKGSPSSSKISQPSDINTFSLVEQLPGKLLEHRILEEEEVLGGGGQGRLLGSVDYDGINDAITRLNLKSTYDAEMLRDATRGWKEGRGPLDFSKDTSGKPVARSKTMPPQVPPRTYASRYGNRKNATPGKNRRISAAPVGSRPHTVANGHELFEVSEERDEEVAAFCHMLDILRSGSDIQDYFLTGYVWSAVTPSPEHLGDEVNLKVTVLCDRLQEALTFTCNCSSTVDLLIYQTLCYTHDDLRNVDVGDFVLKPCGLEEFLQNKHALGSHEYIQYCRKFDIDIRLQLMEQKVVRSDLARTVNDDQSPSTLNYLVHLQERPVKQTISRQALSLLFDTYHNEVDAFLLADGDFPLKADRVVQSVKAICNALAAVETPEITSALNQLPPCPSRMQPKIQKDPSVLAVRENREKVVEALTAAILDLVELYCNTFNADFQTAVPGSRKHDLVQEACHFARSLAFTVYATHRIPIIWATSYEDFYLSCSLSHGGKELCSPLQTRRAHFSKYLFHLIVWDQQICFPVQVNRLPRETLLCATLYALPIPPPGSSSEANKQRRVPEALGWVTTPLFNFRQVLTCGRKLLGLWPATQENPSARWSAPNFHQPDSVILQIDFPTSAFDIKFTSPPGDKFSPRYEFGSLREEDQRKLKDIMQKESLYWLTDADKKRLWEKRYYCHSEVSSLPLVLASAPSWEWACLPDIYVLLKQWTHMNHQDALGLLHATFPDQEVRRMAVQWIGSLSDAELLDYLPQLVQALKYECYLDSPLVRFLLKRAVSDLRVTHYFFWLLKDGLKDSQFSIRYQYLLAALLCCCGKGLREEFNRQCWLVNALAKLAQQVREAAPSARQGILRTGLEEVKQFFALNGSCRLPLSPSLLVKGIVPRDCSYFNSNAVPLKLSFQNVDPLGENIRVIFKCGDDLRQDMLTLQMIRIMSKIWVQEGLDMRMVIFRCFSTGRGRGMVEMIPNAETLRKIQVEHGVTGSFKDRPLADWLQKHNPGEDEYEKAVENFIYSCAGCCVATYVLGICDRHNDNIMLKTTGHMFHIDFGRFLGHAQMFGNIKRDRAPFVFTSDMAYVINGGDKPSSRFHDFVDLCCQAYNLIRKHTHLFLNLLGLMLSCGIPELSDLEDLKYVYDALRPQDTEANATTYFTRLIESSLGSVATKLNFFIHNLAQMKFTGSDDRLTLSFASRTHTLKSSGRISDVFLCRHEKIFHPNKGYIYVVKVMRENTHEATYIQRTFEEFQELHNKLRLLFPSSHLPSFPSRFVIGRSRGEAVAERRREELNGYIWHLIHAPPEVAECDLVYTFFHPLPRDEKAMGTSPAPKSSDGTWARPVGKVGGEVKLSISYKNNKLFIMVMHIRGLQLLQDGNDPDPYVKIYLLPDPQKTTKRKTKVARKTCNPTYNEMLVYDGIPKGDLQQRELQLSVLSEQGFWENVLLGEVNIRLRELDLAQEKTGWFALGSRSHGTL
Method in brief: (§2)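 PI3KC2β assayed with 20 μM phosphatidylinositol, 0.2 mM ATP, 2 mM MgCl2, in Tris/HCl pH 7.5 with CHAPS, 30 min at room temperature. Stopped with EDTA, product detected by time-resolved FRET competition with PtdIns3P–biotin and SGK PX domain. Activity as % of no-compound control, triplicate.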

[10] = molecular target: Phosphatidylinositol 4-phosphate 3-kinase C2 domain-containing subunit beta (Homo sapiens) (UniProt O00750); assay: Inhibition of PI3KC2beta (unknown origin) assessed as remaining activity at 10 uM using phosphatidylinositol as substrate incubated for 30 mins in presence of ATP relative to control; method in brief: as §2
[11] = molecular target: Sphingosine kinase 1 (Homo sapiens) (UniProt Q9NYA1); assay: Inhibition of SPHK1 (unknown origin) assessed as remaining activity at 10 uM using sphingosine as substrate incubated for 30 mins in presence of ATP relative to control
Sequence of Sphingosine kinase 1 (Homo sapiens) (Q9NYA1 whole entry): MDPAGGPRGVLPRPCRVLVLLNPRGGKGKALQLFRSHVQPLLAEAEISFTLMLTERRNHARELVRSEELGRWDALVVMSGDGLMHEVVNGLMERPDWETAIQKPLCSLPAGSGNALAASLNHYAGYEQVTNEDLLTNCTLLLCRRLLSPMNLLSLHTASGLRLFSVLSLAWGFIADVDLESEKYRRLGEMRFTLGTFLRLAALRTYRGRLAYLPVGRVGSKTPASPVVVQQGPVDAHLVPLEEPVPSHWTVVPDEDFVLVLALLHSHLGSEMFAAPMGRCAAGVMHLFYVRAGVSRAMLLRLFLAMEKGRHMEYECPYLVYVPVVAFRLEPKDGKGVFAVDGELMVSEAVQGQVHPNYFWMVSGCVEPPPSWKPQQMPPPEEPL
Method in brief: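 SPHK1 assayed with 10 μM sphingosine, 10 μM ATP in 50 mM Tris/HCl pH 7.5, 150 mM NaCl, 5 mM MgCl2, 1 mM EGTA, 1 mM DTT, 30 min at room temperature. ATP remaining read by Kinase-Glo Plus luminescence after 10 min. Activity as % of control, triplicate.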

[12] = molecular target: Serine/threonine-protein kinase mTOR (Mus musculus) (UniProt Q9JLN9); assay: Inhibition of mTOR in MEF cells assessed as reduction in 4E-BP1 phosphorylation at T37/46 residues at 1 uM incubated for 30 mins by immunoblot analysis; format: cell-based
Method in brief: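 Cells (MEFs, wild-type or knockout, or HeLa) kept in 10% serum, then exposed 30 min to inhibitor or vehicle at the stated level. Washed twice in ice-cold PBS and lysed in Tris lysis buffer with CHAPS, phosphatase and protease inhibitors. Lysates cleared at 18000 g and immunoblotted with phospho-specific antibodies and ECL detection. Blots are representative of three experiments.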

[13] = molecular target: T1, mTORC1 (Homo sapiens) (UniProt P42345+Q8N122+Q9BVC4); details: HEK293, dose 30-1000 nM, time 30.0 min
[14] = molecular target: T1, mTORC1 (Homo sapiens); details: HEK293, dose 100-300 nM, time 30.0 min
[15] = molecular target: mTORC2 (Homo sapiens) (UniProt P42345+Q6R327+Q9BVC4+Q9BPZ7); details: HEK293, dose 30-1000 nM, time 30.0 min
[16] = molecular target: T1, mTORC1 (Homo sapiens); details: HEK293, dose 30-1000 nM, time 30.0 min; remark: listed apart in the source
[17] = molecular target: Serine/threonine-protein kinase D1 (Homo sapiens) (UniProt Q15139); assay: Inhibition of recombinant human N-terminal His6-tagged PKD1 (2 to 912 residues) expressed in baculovirus infected Sf21 cells assessed as remaining activity at 10 uM using KKLNRTLSVA as substrate incubated for 30 mins in presence of [gamma-33P]ATP by filter binding method relative to control
Sequence of Serine/threonine-protein kinase D1 (Homo sapiens) (Q15139 whole entry, looked up, the tested form may be a part): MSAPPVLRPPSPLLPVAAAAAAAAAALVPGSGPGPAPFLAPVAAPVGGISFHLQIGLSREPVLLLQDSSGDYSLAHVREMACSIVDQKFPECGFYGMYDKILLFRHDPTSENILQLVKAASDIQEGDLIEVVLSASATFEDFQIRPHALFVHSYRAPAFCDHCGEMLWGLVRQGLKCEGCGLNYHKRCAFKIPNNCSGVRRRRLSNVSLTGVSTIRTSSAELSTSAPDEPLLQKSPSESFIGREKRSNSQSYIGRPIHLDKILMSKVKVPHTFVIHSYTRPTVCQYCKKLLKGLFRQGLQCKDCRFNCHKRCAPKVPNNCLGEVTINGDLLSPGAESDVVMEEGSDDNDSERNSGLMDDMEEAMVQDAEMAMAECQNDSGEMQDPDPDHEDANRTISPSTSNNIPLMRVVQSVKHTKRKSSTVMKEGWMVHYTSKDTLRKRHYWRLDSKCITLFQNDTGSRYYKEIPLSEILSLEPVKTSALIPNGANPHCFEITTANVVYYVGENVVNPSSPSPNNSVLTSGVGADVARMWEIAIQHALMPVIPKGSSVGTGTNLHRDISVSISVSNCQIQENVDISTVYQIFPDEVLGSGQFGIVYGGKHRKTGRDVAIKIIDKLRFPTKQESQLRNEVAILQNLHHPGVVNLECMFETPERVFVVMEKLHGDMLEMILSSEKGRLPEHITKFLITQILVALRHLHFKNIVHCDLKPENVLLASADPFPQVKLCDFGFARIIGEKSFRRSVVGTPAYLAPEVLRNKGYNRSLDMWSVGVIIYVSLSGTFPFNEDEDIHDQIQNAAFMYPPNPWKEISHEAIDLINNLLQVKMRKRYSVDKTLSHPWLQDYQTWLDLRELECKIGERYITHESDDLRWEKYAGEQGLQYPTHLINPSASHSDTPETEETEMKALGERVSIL

Question: With `COc1ccc(-c2ccc3c(N4CCOCC4)nc(N4C[C@@H](C)O[C@@H](C)C4)nc3n2)cc1CO` [Ku-0063794] as the molecule, how does the Activity [1] read?
Answer: 106%

Question: What about the Activity [2] of the same molecule?
Answer: 111%

Question: What about the Activity [3] of the same molecule?
Answer: 87%

Question: And the Activity [4]?
Answer: 67%

Question: And the Activity [5]?
Answer: 109%

Question: What about the Activity [6] of the same molecule?
Answer: 91%

Question: And the Activity [7]?
Answer: 64%

Question: What about the Activity [8] of the same molecule?
Answer: 83%

Question: And the Activity [9]?
Answer: 126%

Question: What about the Activity [10] of the same molecule?
Answer: 82%

Question: What about the Activity [11] of the same molecule?
Answer: 99%

Question: What about the inhibition [12] of the same molecule?
Answer: Active

Question: What about the inhibition [13] of the same molecule?
Answer: Dose-Dependent Effect

Question: And the inhibition [14]?
Answer: 100%

Question: And the inhibition [15]?
Answer: Dose-Dependent Effect

Question: And the inhibition [16]?
Answer: Dose-Dependent Effect

Question: And the Activity [17]?
Answer: 101%
